Source: PubChem BioAssay (The Scripps Research Institute Molecular Screening Center)
M4 antag – human M4 muscarinic receptor antagonists, primary screen, CHO cells, Fluo-8 calcium fluorescence; Muscarinic acetylcholine receptor M4 (Homo sapiens), P08173; AID 624125, 2012; CHO-hM4 cells, ACh EC80; inhibition, % at 3 µM; 360,000 tested, 0.73% active;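 active = inhibition above its plate's cutoff, the mean inhibition of sample wells plus 3 SD, cut at about 27% in these data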;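 note: 0% = acetylcholine EC80 with DMSO and 100% = DMSO without agonist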
CHRM4 PAM – human M4 muscarinic receptor positive allosteric modulators, primary screen, CHO-K1 cells, Fluo-8 calcium fluorescence | AID 624126, 2012 | CHO-K1 hM4/Gqi5, ACh EC20; 0% = ACh EC20, 100% = maximal ACh | activation, % at 3 µM | Muscarinic acetylcholine receptor M4 (Homo sapiens), P08173 | 360,000 tested, 0.4% active;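 active = activation above its plate's cutoff, the mean activation of sample wells plus 3 SD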
M5 PAM – human M5 muscarinic receptor positive allosteric modulators, primary screen, CHO-K1 cells, Fluo-8 calcium fluorescence; Muscarinic acetylcholine receptor M5 (Homo sapiens), P08912; CHO-K1 hM5, ACh EC20 PAM; 0% = ACh EC20, 100% = ACh EC100; activation, % at 3 µM; 360,000 tested, 0.3% active;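 active = activation above the run cutoff, the mean activation of all test compounds plus 3 SD, cut at about 18% in these data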
Target sequence (P08912 whole entry, looked up): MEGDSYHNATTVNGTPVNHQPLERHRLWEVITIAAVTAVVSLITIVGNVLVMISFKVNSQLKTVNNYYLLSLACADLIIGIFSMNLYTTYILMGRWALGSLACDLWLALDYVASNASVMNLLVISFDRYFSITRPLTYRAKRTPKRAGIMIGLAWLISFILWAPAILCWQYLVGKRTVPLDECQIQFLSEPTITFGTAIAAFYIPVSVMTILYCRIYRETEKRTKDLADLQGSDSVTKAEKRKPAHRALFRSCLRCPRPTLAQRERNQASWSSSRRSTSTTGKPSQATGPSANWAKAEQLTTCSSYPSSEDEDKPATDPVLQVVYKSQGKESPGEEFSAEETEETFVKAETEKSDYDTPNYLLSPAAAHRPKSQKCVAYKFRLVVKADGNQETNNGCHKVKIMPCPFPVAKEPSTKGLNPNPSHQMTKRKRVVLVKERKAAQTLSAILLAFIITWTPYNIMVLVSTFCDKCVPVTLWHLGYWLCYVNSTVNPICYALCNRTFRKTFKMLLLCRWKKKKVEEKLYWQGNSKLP
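Assay system: CHO-K1 hM5 cells / Incubation: Fluo-8 loading 80 min at 37 °C plus 30 min room temperature / Technique: Fluo-8 calcium dye fluorescence, kinetic read / Repeats: single replicate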
CHRM5 agonist – human M5 muscarinic receptor agonists, primary screen, CHO-K1 cells, Fluo-8 calcium fluorescence; CHO-K1 hM5 cells; 0% DMSO wells, 100% maximal acetylcholine response; activation, % at 3 µM; 360,000 tested, 0.19% active; AID 624037, 2012;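 active = activation above the run's mean over test compounds plus 3 SD, cut at about 23% in these data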;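 note: signal is peak over basal fluorescence ratio across the kinetic read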
CHRM5 antagonist – human M5 muscarinic receptor antagonists, primary screen, CHO cells, Fluo-8 calcium fluorescence. CHO-hM5 cells, ACh EC80. inhibition, % at 3 µM. 360,000 tested, 0.59% active. AID 624040, 2012;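 active = inhibition above a per-plate cutoff, the mean of that plate's test compounds plus 3 SD, cut at about 27% in these data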;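 note: 0% = acetylcholine EC80 with DMSO and 100% = DMSO without agonist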
M4 ag – human M4 muscarinic receptor agonists, primary screen, CHO-K1 cells, Fluo-8 calcium fluorescence; Muscarinic acetylcholine receptor M4 (Homo sapiens), P08173; CHO-K1 hM4/Gqi5; vehicle 0%, full acetylcholine response 100%; activation, % at 3 µM; 360,000 tested, 0.14% active;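 active = activation above the run mean over all test wells plus 3 SD, cut at about 32% in these data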;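 note: peak over basal fluorescence ratio per well then scaled between controls; 0% = DMSO wells and 100% = acetylcholine at EC100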
Active calls of the source: *. A selection: hits, their analogues and other compounds. The true share with any hit is near 1.8%.

SMILES	M4 antag	CHRM4 PAM	M5 PAM	CHRM5 agonist	CHRM5 antagonist	M4 ag
CCCN(CCC)Cc1c(C(=O)N/N=C/c2ccoc2)nnn1-c1nonc1N	2	0	6	-2	3	1
CCN(Cc1ccc(OC)c(F)c1)C(C)C(=O)Nc1ccc(S(=O)(=O)N2CCCC2)cc1 (stereo not given)	-3	-8	-1	-1	-3	0
C1=C(c2ccc(-c3ccccc3)cc2)Nc2ncnn2C1c1ccco1 (stereo not given)	27*	-17	-34	53*	16	62*
O=c1oc2ccccc2c2c1cnc1ccccc12	-12	4	-1	0	-3	2
Cc1ccc(OC(C)C(=O)N(C)Cc2ccccc2)c([N+](=O)[O-])n1 (stereo not given)	-3	7	6	-1	-8	1
CCCCN1C(N)=NC[C@@H]1Cc1ccc(O)cc1	10	5	-5	-3	9	0
O=C(CCCN1CCOCC1)c1ccc2c(c1)OCCO2	-4	5	-2	0	8	2
CCOC(=O)C1CCCN(C2=NC(=O)/C(=C/c3ccc(N(C)C)cc3)S2)C1 (stereo not given)	-5	-9	-7	11	7	41*
CC(=O)c1ccc(OCCCCCCCOc2ccc(C(C)=O)cc2)cc1	-4	-2	2	5	-6	0
Cc1cc(C)c2c(=O)n(CC(=O)Nc3cccc(Cl)c3C)sc2n1	70*	-37	-9	28*	21	67*
Cc1ccc(CC2C(=O)N(c3ccc(C)cc3)C(=O)C2C)cc1 (stereo not given)	-26	11	-1	-7	-16	0
CCOc1ccc(CCN2C(=O)C(=O)N([C@@H](CC(C)C)CN3CCC[C@H]3CN3C(=O)C(=O)NC[C@@H]3Cc3ccccc3)C[C@@H]2Cc2ccccc2)cc1	-7	7	0	-2	-5	-2
Cc1ccc(C(=O)NNc2ncnc3c2cnn3C)cc1	-9	1	19*	2	-5	1
Cc1ccc(NC(=S)c2nc3ccccc3[nH]2)cc1	0	20	0	21	47*	-3
COc1ccccc1NC(=O)C(C)N1C(=O)c2ccccc2C1=O (stereo not given)	-7	2	13	2	-5	2
CCn1nnnc1SCC(=O)Nc1ccc(OCc2ccccc2)cc1	-7	27*	34*	-4	-12	2
CCN1C(=O)c2cccc3c(N)ccc(c23)C1=O	44*	-24	-19	104*	27*	317*
C/C(=N/NC(=O)c1cc(-c2ccccc2)nc2c(Cl)cccc12)c1cccnc1	-4	26*	25*	4	-11	2
CC(C)(C)c1ccc(S(=O)(=O)NC(=O)C2(C)CCN2C(=O)Cc2cccs2)cc1 (stereo not given)	-5	-2	0	3	9	1
CCOc1ccc(NC(=O)Nc2nc(SCC)ns2)cc1	3	-9	-25	8	33*	20
CSc1cccc(NC(=S)N(CCN(C)C)C(C)c2ccccn2)c1 (stereo not given)	33*	16	-6	-1	3	7
CCN(CC)S(=O)(=O)c1ccc(S(=O)(=O)N2CCN(C(=O)c3ccco3)CC2)cc1	29*	23	4	0	14	1
COc1ccc(CN2CCN(C(=O)CC(C)C)CC2)c2ccccc12	-6	3	42*	-4	-6	1
CCOC(=O)c1ccc(NC(=O)CSc2nnc(-c3cccs3)n2CC)cc1	-2	12	-2	3	1	1
CCCCSc1ncc(C(=O)OCC)c(N)n1	1	-5	0	-6	-3	-1
SMILES	M4 antag	CHRM4 PAM	M5 PAM	CHRM5 agonist	CHRM5 antagonist	M4 ag
O=C(OCC(=O)N1N=C(c2ccc(Cl)cc2)CC1c1ccco1)c1cccnc1 (stereo not given)	-5	8	18*	6	-1	1
O=C(Nc1c(F)cccc1F)c1cnc(N2CCN(c3ccccn3)CC2)c2ccccc12	4	-15	-20	0	14	19
CCCCNC(=O)C(NC(=O)c1ccccc1)C(=O)c1ccccc1 (stereo not given)	-5	6	5	0	-3	2
Cc1nn(C(C)C(=O)NCCc2ccco2)c(=O)c2nn(-c3ccccc3)c(C)c12 (stereo not given)	17	51*	23*	0	21	15
Cc1cc(Oc2ccc(N)cn2)ccc1Cl	18	0	1	24*	31*	8
COCCN1Cc2cccc(C(=O)Nc3cc(C)cc(C)c3)c2C1=O	0	-2	-1	-7	-1	1
CCOC(=O)CC(=O)CSc1nnc2sc3ccccc3n12	-16	-1	35*	-9	-15	6
Cc1cccc(C)c1NC(=O)CS(=O)CC(=O)NCC1OCCc2ccccc21 (stereo not given)	-6	8	23*	2	4	1
CCOC(=O)Nc1nnc(Cc2ccc(Cl)c(Cl)c2)s1	-9	22*	1	1	9	2
O=C(COc1cccnc1[N+](=O)[O-])c1c[nH]c2ccccc12	34*	14	14	-1	-4	4
Cc1cc(N2CCC(C)CC2)nc(-c2ccccc2O)n1	-17	-6	15	-8	-10	-2
O=C(O)c1ccc(-c2ccc(/C=N/Nc3ccc([N+](=O)[O-])cc3)o2)cc1	19	-14	-13	55*	28*	24
CC(Oc1ccc2c(-c3ccccc3)cc(=O)oc2c1)C(=O)N1CCOCC1 (stereo not given)	8	-3	-6	1	10	2
O=C(NCc1cccc(F)c1)Nc1nnc([C@H]2C[C@H](O)[C@@H](CO)O2)s1	-4	4	-2	0	2	1
O=C(OCC(=O)C12CC3CC(CC(C3)C1)C2)c1cccnc1Cl	-7	6	-1	1	0	1
